From ChEMBL document CHEMBL1123266, “Antibacterial activity of phosphono dipeptides related to alafosfalin” (J Med Chem, 1986) come the findings set out here.

In brackets after ≈: the same amount, converted by molar mass.

Experiment [1] has as its system Bacillus subtilis. The experiment is described as follows: Concentration (IC50) to inhibit the growth of Bacillus subtilis. In kind it is functional, organism-based. The gist of the method: (§1)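 Broth dilution in a defined liquid peptide medium lacking antagonists of small peptide mimetics. Inocula were overnight cultures grown in this medium at 37 °C and diluted to about 4 × 10^6 cfu/mL. Compound was tested as a doubling dilution series, final 0.065–512 μg/mL, incubated overnight at 37 °C. Turbidity was read, and IC50 is the concentration reducing 24-h growth to 50% of control.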

Experiment [2] relates to Escherichia coli. The experiment is described as follows: Minimum inhibitory concentration (MIC) to control the growth of Escherichia coli strain PCM 2057. Type of experiment: functional. An outline of the steps:
(§2)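 Doubling dilutions of compound were made in a defined liquid peptide medium free of peptide-mimetic antagonists, final 0.065–512 μg/mL. The inoculum was an overnight 37 °C culture diluted to about 4 × 10^6 cfu/mL, incubated overnight at 37 °C. Non-turbid samples were subcultured (0.1 mL) onto solid peptide-medium agar and incubated overnight at 37 °C to assign MIC.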

For experiment [3], the system named is Escherichia coli. Briefly: Concentration (IC50) to inhibit the growth of Escherichia coli. In kind it is functional, organism-based. An outline of the steps:
as §1

For experiment [4], the system named is Klebsiella aerogenes. Briefly: Concentration (IC50) to inhibit the growth of Klebsiella aerogenes. In kind it is functional, organism-based. An outline of the steps:
as §1

Experiment [5] concerns Klebsiella aerogenes. Briefly: Minimum inhibitory concentration (MIC) to control the growth of Klebsiella aerogenes strain PCM 2063. Type of experiment: functional. An outline of the steps:
as §2

Experiment [6] concerns Staphylococcus aureus. Briefly: Concentration (IC50) to inhibit the growth of Staphylococcus aureus. Type of experiment: functional, organism-based. An outline of the steps:
as §1

Experiment [7] concerns Staphylococcus aureus. The experiment is described as follows: Minimum inhibitory concentration (MIC) to control the growth of Staphylococcus aureus strain PCM 2054. Type of experiment: functional. An outline of the steps:
as §2

Experiment [8] concerns Serratia marcescens. The experiment is described as follows: Concentration (IC50) to inhibit the growth of Serratia marcescens. In kind it is functional, organism-based. An outline of the steps: as §1
In experiment [9] the test system is Enterococcus faecalis. Briefly: Concentration (IC50) to inhibit the growth of Streptococcus faecalis. In kind it is functional, organism-based. The gist of the method:
as §1

Experiment [10] relates to Enterococcus faecalis. The experiment is described as follows: Minimum inhibitory concentration (MIC) to control the growth of Streptococcus faecalis strain PCM 896. Type of experiment: functional. An outline of the steps:
as §2

Experiment [11] relates to Bacillus subtilis. The experiment is described as follows: Minimum inhibitory concentration (MIC) to control the growth of Bacillus subtilis strain PCM 1949. In kind it is functional. An outline of the steps:
as §2

Experiment [12] deals with Serratia marcescens. The experiment is described as follows: Compound was evaluated for its minimum inhibitory concentration (MIC) to control the growth of Serratia marcescens strain PCM 549. Type of experiment: functional. The gist of the method:
as §2

Experiment [13] has as its system Bacillus subtilis. The experiment is described as follows: Compound was evaluated for its minimum inhibitory concentration (MIC) to control the growth of Bacillus subtilis strain PCM 1949. In kind it is functional. An outline of the steps: as §2
Experiment [14] relates to Staphylococcus aureus. The experiment is described as follows: Compound was evaluated for its minimum inhibitory concentration (MIC) to control the growth of Staphylococcus aureus strain PCM 2054. Type of experiment: functional. The gist of the method: as §2
Experiment [15] deals with Staphylococcus aureus. Briefly: Compound was evaluated for its concentration (IC50) to inhibit the growth of Staphylococcus aureus. In kind it is functional, organism-based. An outline of the steps:
as §1

In experiment [16] the test system is Serratia marcescens. Briefly: Minimum inhibitory concentration (MIC) to control the growth of Serratia marcescens strain PCM 549. Type of experiment: functional. The gist of the method: as §2
The test system of experiment [17] is Escherichia coli. Briefly: Compound was evaluated for its minimum inhibitory concentration (MIC) to control the growth of Escherichia coli strain PCM 2057. In kind it is functional. An outline of the steps: as §2
Experiment [18] deals with Serratia marcescens. The experiment is described as follows: Compound was evaluated for its concentration (IC50) to inhibit the growth of Serratia marcescens. Type of experiment: functional, organism-based. An outline of the steps: as §1

The IC50 is the concentration needed to halve the response being measured. The low end stands for inhibition by little substance, the high end for a need for much substance. A word on the MIC: it is the lowest concentration that inhibits growth of the organism. For the molecule `CC(C)CC(N)C(=O)NC(C1CC1)P(=O)(O)O` (configuration not stated), the IC50 in the experiment on Bacillus subtilis [1] was above 512 mg/L; in the experiment on Escherichia coli [3], above 512 mg/L; in the experiment on Klebsiella aerogenes [4], above 512 mg/L; in the experiment on Staphylococcus aureus [6] it was 83 mg/L (≈ 314 µM); with Serratia marcescens [8] it was above 512 mg/L; in the experiment on Enterococcus faecalis [9] it was above 512 mg/L. Further, the MIC in the experiment on Escherichia coli [2] is above 512 mg/L; in the experiment with Klebsiella aerogenes [5] it was above 512 mg/L; against Staphylococcus aureus [7], 128 mg/L (≈ 484 µM); in the experiment with Enterococcus faecalis [10], above 512 mg/L; with Bacillus subtilis [11] it was above 512 mg/L; in the experiment with Serratia marcescens [12], above 512 mg/L.
`CC(N)C(=O)NC(Cc1ccccc1)P(=O)(O)O` (configuration not stated): the MIC in the experiment with Bacillus subtilis [13], in the experiment on Escherichia coli [2], in the experiment with Klebsiella aerogenes [5], against Staphylococcus aureus [14], with Enterococcus faecalis [10] and in the experiment with Serratia marcescens [12] was above 512 mg/L each time. Also, the IC50 is 6.8 mg/L (≈ 25 µM) with Bacillus subtilis [1]; above 512 mg/L in the experiment on Escherichia coli [3]; above 512 mg/L in the experiment on Klebsiella aerogenes [4]; 14 mg/L (≈ 51.4 µM) in the experiment with Serratia marcescens [8]; 333 mg/L (≈ 1220 µM) with Staphylococcus aureus [15]; above 512 mg/L with Enterococcus faecalis [9].
In the case of `CC(N)C(=O)NC(C1CCC1)P(=O)(O)O` (configuration not stated), the IC50 in the experiment with Bacillus subtilis [1], with Escherichia coli [3], in the experiment on Klebsiella aerogenes [4], in the experiment on Staphylococcus aureus [6], in the experiment with Serratia marcescens [8] and in the experiment on Enterococcus faecalis [9] was above 512 mg/L throughout. Further, the MIC in the experiment with Escherichia coli [2], with Klebsiella aerogenes [5], against Staphylococcus aureus [7], with Serratia marcescens [16], in the experiment on Enterococcus faecalis [10] and in the experiment with Bacillus subtilis [11] was above 512 mg/L throughout.
Turning to `CC(C)CC(N)C(=O)NC(C(C)C)P(=O)(O)O` (configuration not stated), the half-maximal inhibitory concentration (IC50) is 179 mg/L (≈ 672 µM) in the experiment with Bacillus subtilis [1]; 282 mg/L (≈ 1060 µM) in the experiment on Escherichia coli [3]; 0.065 mg/L (≈ 0.244 µM) with Klebsiella aerogenes [4]; 32 mg/L (≈ 120 µM) in the experiment on Staphylococcus aureus [6]; above 512 mg/L in the experiment on Serratia marcescens [8]; 410 mg/L (≈ 1540 µM) in the experiment with Enterococcus faecalis [9]. The MIC with Escherichia coli [2] is above 512 mg/L; against Klebsiella aerogenes [5], above 512 mg/L; against Staphylococcus aureus [7], above 512 mg/L; against Serratia marcescens [16] it was above 512 mg/L; against Enterococcus faecalis [10], above 512 mg/L; with Bacillus subtilis [11], 512 mg/L (≈ 1920 µM).
As to `CC(N)C(=O)NC(C)P(=O)(O)O` (configuration not stated), the IC50 was 512 mg/L (≈ 2610 µM) with Bacillus subtilis [1]; 0.22 mg/L (≈ 1.12 µM) in the experiment with Escherichia coli [3]; 64 mg/L (≈ 326 µM) in the experiment on Klebsiella aerogenes [4]; 58 mg/L (≈ 296 µM) in the experiment with Staphylococcus aureus [6]; 0.6 mg/L (≈ 3.06 µM) with Serratia marcescens [8]; 30 mg/L (≈ 153 µM) in the experiment with Enterococcus faecalis [9]. Besides, the MIC was 8 mg/L (≈ 40.8 µM) in the experiment with Escherichia coli [17]; above 512 mg/L against Klebsiella aerogenes [5]; above 512 mg/L against Staphylococcus aureus [7]; 64 mg/L (≈ 326 µM) against Serratia marcescens [16]; above 512 mg/L with Enterococcus faecalis [10]; above 512 mg/L in the experiment on Bacillus subtilis [11].
For `CC(C)CC(N)C(=O)NC(C1CCC1)P(=O)(O)O` (configuration not stated), the IC50 in the experiment on Bacillus subtilis [1] was above 512 mg/L; in the experiment with Escherichia coli [3], above 512 mg/L; in the experiment on Klebsiella aerogenes [4] it was above 512 mg/L; in the experiment with Serratia marcescens [18], above 512 mg/L; in the experiment on Staphylococcus aureus [6], above 512 mg/L; in the experiment with Enterococcus faecalis [9], 230 mg/L (≈ 826 µM). In addition, the MIC in the experiment with Escherichia coli [2], with Klebsiella aerogenes [5], against Staphylococcus aureus [7], against Serratia marcescens [16], in the experiment with Enterococcus faecalis [10] and in the experiment on Bacillus subtilis [11] was above 512 mg/L throughout.
